# Compound activity deposited in PubChem BioAssay by several laboratories.
# Shown are actives, neighbours in structure and some others; about 3.7% of the full set was active somewhere.
# MC4R antag cAMP – MC4R antagonists of cAMP signaling, primary screen, cell-based, TR-FRET, antagonist arm of biased-ligand search; Melanocortin receptor 4 (Homo sapiens), P32245; MC4R-expressing cells, MTII-stimulated cAMP, LANCE TR-FRET; inhibition, % at 6.5 µM; 0.48% of 360,000 active;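 active = inhibition above its plate's cutoff, the mean of tested wells on that plate plus 3 SD, cut at about 29% in these data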;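 note: 0% = Melanotan II alone and 100% = Melanotan II plus saturating MCL0020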
# Target sequence (P32245 whole entry, looked up): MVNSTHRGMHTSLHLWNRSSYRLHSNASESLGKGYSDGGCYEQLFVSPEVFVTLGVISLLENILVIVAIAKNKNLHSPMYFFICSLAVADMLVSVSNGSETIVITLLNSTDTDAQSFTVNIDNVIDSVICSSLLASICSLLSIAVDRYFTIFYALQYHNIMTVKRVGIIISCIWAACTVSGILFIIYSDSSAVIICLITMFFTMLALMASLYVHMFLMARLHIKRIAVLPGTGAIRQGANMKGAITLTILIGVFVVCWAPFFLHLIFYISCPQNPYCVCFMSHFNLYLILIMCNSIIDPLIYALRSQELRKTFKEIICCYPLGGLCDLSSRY
#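 Assay system: human MC4R-expressing U2OS cells; reagent: Melanotan II stimulation of cells; dosing: 6.5 µM single dose; timing: compound 30 min, challenge 1 h, detection 1 h; signal: TR-FRET cAMP assay; replicates: one well per compound, no replicates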
# Myeloid diff MLP – induction of myeloid progenitor differentiation, primary screen, cell-based, flow cytometry, MLPCN library. ER-HoxA9 myeloid progenitors, lysozyme-GFP differentiation. calls only at 10 µM. 1% of 360,000 active. AID 624256, 2012;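 active = normalized GFP-positive differentiation at or above the plate's own cutoff, the solvent-only control mean plus 3 SD; inconclusive = no clear call, values can overlap the other calls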;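 note: cells exposed to compound for four days before flow analysis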
# Granule exo inh – LAMP-1 surface exposure blockers, TALL-104 cells – cell-based, flow cytometry, MLPCN library, primary screen; TALL-104 LAMP-1 surface exposure; cells stimulated with thapsigargin and PMA; inhibition, % at 10 µM; 0.66% of 360,000 active; AID 651702, 2012;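 active = inhibition above about 55%, limit read from the data; inconclusive = no clear call, values can overlap the other calls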
# MC4R ag barr – MC4R agonists recruiting beta-arrestin, primary screen, cell-based, luminescence, agonist arm of biased-ligand search; activation, % at 8.9 µM; U2OS MC4R beta-arrestin complementation; percent of melanotan II response, DMSO zero; 0.98% of 360,000 active; Melanocortin receptor 4 (Homo sapiens), P32245;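 active = activation above a per-plate cutoff, the mean activation of sample wells on that plate plus 3 SD, cut at about 8% in these data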
# EBI2 antag – EBI2 receptor antagonists, beta-arrestin recruitment, primary screen, cell-based, luminescence, 7a,25-OHC stimulation, uHTS | G-protein coupled receptor 183 (Homo sapiens), P32249 | 7a,25-OHC stimulated | inhibition, % at 5 µM | 0.81% of 360,000 active | AID 651636, 2012; in the data active = inhibition above about 38%;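 note: enzyme fragment complementation signal reports receptor beta-arrestin coupling in cells; 0% = agonist plus DMSO wells and 100% = wells without agonist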
# EBI2 antag conf – EBI2 antagonist hit retest, beta-arrestin, confirmation, cell-based, single concentration, luminescence, 7a,25-OHC stimulation | shares compounds with EBI2 antag | 7a,25-OHC antagonism | inhibition, % at 5 µM | 29% of 2,400 active;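 active = inhibition of at least 50%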
# EBI2 ag – EBI2 agonist activity of antagonist hits, confirmation, counter-screen for EBI2 antagonist project, cell-based, single concentration, agonist mode, luminescence. 2,400 tested, under 10 active. EBI2-expressing cells, 60 min; 0% vehicle, 100% 7α,25-dihydroxycholesterol control. activation, % at 5 µM. shares compounds with EBI2 antag. AID 652000, 2013;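 active = activation of at least 50%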
# bGal counter – E. coli beta-galactosidase enzyme inhibition, confirmation, counter-screen for EBI2 antagonist project, biochemical, luminescence, single concentration | 1% of 2,400 active | purified beta-galactosidase, luminescent Galacton Star, 15 min | inhibition, % at 5 µM | shares compounds with EBI2 antag;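 active = replicate-average signal at least 3 plate SD below neutral wells, shown as high inhibition, flagging enzyme-inhibiting false positives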;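 note: 0% = DMSO wells with enzyme and 100% = wells lacking enzyme; higher means stronger loss of beta-gal luminescence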
# * = called active by the depositor; i = inactive; ? = inconclusive; nt = no result given.
SMILES,MC4R antag cAMP,Myeloid diff MLP,Granule exo inh,MC4R ag barr,EBI2 antag,EBI2 antag conf,EBI2 ag,bGal counter
CC(NC(=O)c1cccc(S(=O)(=O)N2CCN(Cc3ccccc3)CC2)c1)c1ccc(Cl)cc1 (stereo not given),4,i,0,-2,10,nt,nt,nt
COC(=O)c1cc(OC)c(OC)cc1NC(=O)C(C)c1ccc([N+](=O)[O-])cc1 (stereo not given),5,i,2,-2,2,nt,nt,nt
Cc1cc2cc(C)c(NCCNC(=O)c3ccccc3)nc2cc1C,2,i,-2,-1,1,nt,nt,nt
Cc1cnc(C(=O)OCC(=O)N2CCN(S(=O)(=O)c3ccc(Cl)cc3)CC2)cn1,1,i,-1,-1,-8,nt,nt,nt
Cc1ccc(C)c(N2CCN(C(=O)c3csc4ccccc34)CC2)c1,10,i,-3,-1,48*,32,1,3
Cc1cccc(Oc2ncc(-c3ccc(Cl)cc3)cn2)c1,2,i,1,0,44*,30,1,0
COc1cc(/C=N/NC(=O)CSc2cc(C)c(Br)cc2C)ccc1O,-7,i,3,1,59*,9,-1,-14
COC(=O)[C@]12CCCCC=C1N(Cc1ccco1)C(=O)[C@H](CC(=O)N1CCOCC1)C2,nt,i,-4,nt,-12,nt,nt,nt
COc1cc2nc(CN3CCC(Cc4ccccc4)CC3)[nH]c(=O)c2cc1OC,4,i,1,-2,46*,24,1,0
COc1ccccc1CC1CC(=O)N(c2ccc([N+](=O)[O-])cc2)C1=O (stereo not given),6,i,2,-1,-11,nt,nt,nt
COc1ccc(N(CC(=O)Nc2cc(C)ccc2OC)S(=O)(=O)c2c(C)noc2C)cc1,7,i,1,0,42*,32,-1,-20
O=C(/C=C/c1ccc(Cl)cc1)N(Cc1ccccc1)c1ccccn1,1,i,0,1,41*,18,-2,-11
COc1ccc(/C=N/OCC(=O)N=Nc2c(O)[nH]c3ccc(Br)cc23)cc1,-2,i,0,1,-3,nt,nt,nt
O=C(COC(=O)c1ccc(S(=O)(=O)N2CCOCC2)cc1)Nc1nc(-c2ccccc2)cs1,4,i,-2,-1,8,nt,nt,nt
CCOC(=O)C1CCN(C2=NC(=O)/C(=C/c3ccc(Cl)cc3)S2)CC1,11,i,6,-1,87*,66*,0,5
CCOC(=O)C1CCN(C(=O)c2cc3cc(Cl)ccc3[nH]2)CC1,26,i,-6,0,89*,67*,2,3
CCC(=O)c1ccccc1OCC(=O)Nc1c(C)cccc1C,0,i,-9,-2,4,nt,nt,nt
COc1ccc(Nc2c(-c3cc4ccccc4o3)nc3nc(C)cc(C)n23)cc1,nt,i,2,nt,3,nt,nt,nt
Cc1cccc(N2C(=O)CC(SC(=Nc3ccccc3)Nc3ccccc3)C2=O)c1 (stereo not given),7,i,5,3,3,nt,nt,nt
CC1(C(=O)Nc2cnc3ccccc3c2)CCN1C(=O)c1ccccc1CCc1ccccc1 (stereo not given),8,i,10,-1,48*,37,0,-17
Cc1cccc(OCC(=O)N2CCN(C(=O)c3ccc([N+](=O)[O-])cc3)CC2)c1,6,i,14,2,47*,23,0,3
Cc1ccc2ccc(C(Nc3ccccn3)c3ccccc3)c(O)c2n1 (stereo not given),-8,i,3,-3,4,nt,nt,nt
Cc1nc(N2CCCCC2C)c2c(C)c(C(=O)Nc3cccc(C(F)(F)F)c3)sc2n1 (stereo not given),3,i,-3,2,76*,19,2,5
CSc1ccccc1NC(=O)C1(C)CCN1C(=O)Cc1ccccc1Cl (stereo not given),15,i,2,-3,3,nt,nt,nt
COC(=O)c1cc(CNC(=O)Cc2ccsc2)ccc1OC,5,i,1,-3,-4,nt,nt,nt
SMILES,MC4R antag cAMP,Myeloid diff MLP,Granule exo inh,MC4R ag barr,EBI2 antag,EBI2 antag conf,EBI2 ag,bGal counter
OC[C@@H]1CN(Cc2cccs2)C[C@H](n2cnc3c(NCc4ccncc4)ncnc32)O1,5,i,2,1,4,nt,nt,nt
COc1ccc(CCN2CCCC(CN(C)C(=O)c3cc(C)oc3C)C2)cc1 (stereo not given),17,i,17,-3,-3,nt,nt,nt
O=C(/C=C/c1ccc(Cl)cc1)N1CCN(c2ccc(Cl)cc2[N+](=O)[O-])CC1,2,i,-7,-1,98*,80*,0,10
COc1ccc(N(CC(=O)NCCSc2ccccc2)S(C)(=O)=O)cc1,1,i,4,-2,63*,40,0,-12
O=[N+]([O-])c1ccccc1-c1ccc(/C=N/n2cnnc2)o1,0,i,0,-1,-10,nt,nt,nt
COc1ccccc1-c1ncn(Cc2cccc(-c3ccccc3)c2)c1-c1ccco1,nt,i,49,nt,11,nt,nt,nt
O=C(O)c1ccccc1S(=O)(=O)CC(=O)N1CCCCC1,12,i,-10,-1,-6,nt,nt,nt
Cc1cc(C(=O)N2CCN(C/C=C/c3ccccc3)CC2)cs1,-2,i,-2,0,46*,31,3,1
CCOC(=O)N1CCN(C(=O)c2cc3cc(C)ccc3[nH]2)CC1,-5,i,0,0,88*,67*,0,7
Cc1ccc(/C=C/C(=O)NCc2ccncc2)cc1,-4,i,-3,-4,64*,31,-1,-8
CCc1ccc2nc(N(CCCN(C)C)C(=O)c3ccc(S(=O)(=O)N4CCCC4)cc3)sc2c1,-1,i,14,3,-3,nt,nt,nt
S=C(N/N=C/c1ccccc1Cl)Nc1ccccc1,-3,i,-6,1,43*,37,1,4
CCN(Cc1ccccc1)C(c1cccs1)c1nnnn1C1CCCCC1 (stereo not given),9,nt,3,1,49*,19,-1,-13
O=C(NCc1cccs1)C(=O)NCC(c1ccco1)N1CCN(c2ccccc2F)CC1 (stereo not given),4,i,-2,2,52*,22,2,4
